Measured values from different studies.
Each line is one published result; the experiments were not run side by side.
Target: SRSF protein kinase 3 (SRPK3, Homo sapiens, UniProt Q9UPE1)

O=C(c1ccc(Nc2nccc(-c3cc4ccccc4s3)n2)cc1)N1CCC(N2CCCC2)CC1 has a remaining binding of 100% (binding; competition with immobilised ligand; 1 µM).
NS(=O)(=O)c1cc(NC(=O)Cc2ccccc2)ccc1Oc1cccc(Cl)c1 has a remaining binding of 100% (cell-free assay; competition with immobilised ligand; 1 µM).
CN(c1nccc(-c2cnn3ncccc23)n1)C1CC1 has a remaining binding of 83% (binding; 1 µM).
With COc1ncc2cc3ccccc3nc2c1C#N the remaining binding was 98% (cell-free assay; competition with immobilised ligand; 5 µM).
The remaining binding of O=C(Nc1cccnn1)N1CC(C/C=C/c2cncc(Oc3ccc(C(F)(F)F)cn3)n2)C1 is reported as 100% (cell-free assay; competition with immobilised ligand; 1 µM).
With C[C@H]1CCN(c2nccc(-c3cnn4ncccc34)n2)C1 the remaining binding was 68% (binding; 1 µM).
The remaining binding of CCC(=N\O)/C(C)=C/c1ccc(F)cc1 is reported as 91% (cell-free assay; competition with immobilised ligand; 1 µM).
For C=CC(=O)N1CCC(C(=O)NCC(=O)N2CCN(c3nc(-c4cnc(N)nc4C(F)F)nc(N4CCOCC4)n3)CC2)CC1, the remaining binding was 99% (binding; competition with immobilised ligand; 1 µM).
The remaining binding of COc1ccnn2ncc(-c3ccnc(N(C)C)n3)c12 is reported as 67% (binding; 1 µM).
The remaining binding of CCS(=O)(=O)c1cc2cc(C[C@@](O)(CC(C)(C)c3ccc(F)cc3C(N)=O)C(F)(F)F)[nH]c2cn1 is reported as 100% (cell-free assay; competition with immobilised ligand; 1 µM).
For N[C@H]1CCN(c2nccc(-c3cnn4ncccc34)n2)C1, the remaining binding was 66% (binding; 1 µM).
O=C(c1ccc(Nc2ncc(Cl)c(-c3cc4ccccc4s3)n2)cc1)N1CCC(N2CCCC2)CC1 gave a remaining binding of 100% (binding; competition with immobilised ligand; 1 µM).
The remaining binding of CS(=O)(=O)N1CCCC(NC(=O)[C@H](CCC2CCCCC2)NC(=O)c2ccc(CNC(=O)c3cnc4ccccn34)cc2)C1 (stereo partly drawn) is reported as 100% (cell-free assay; competition with immobilised ligand; 0.1 µM).
For CNC(=O)[C@@H]1CC[C@@H](n2c(-c3ccc4cnccc4c3)nc3ccc(C(=O)NCc4cccc(C(N)=O)c4)cc32)C1, the remaining binding was 92% (binding; competition with immobilised ligand; 1 µM).
For Cc1cnn2ncc(-c3ccnc(N(C)C)n3)c2c1, the remaining binding was 56% (binding; 1 µM).
C[C@@H]1CN(c2cc(-c3n[nH]c4ccc(OC5(C)CC5)cc34)ncn2)C[C@H](C)O1 gave a remaining binding of 100% (cell-free assay; competition with immobilised ligand; 0.1 µM).
O=C(Nc1c[nH]nc1C(=O)NC1CCNCC1)c1cc(F)cc(F)c1 gave a remaining binding of 88% (binding; competition with immobilised ligand; 1 µM).
c1cncc(-c2cccc(Nc3nccc(NC4CCCCC4)n3)c2)c1 has a remaining binding of 55% (binding; competition with immobilised ligand; 10 µM).
F[C@@H]1CCN(c2nccc(-c3cnn4ncccc34)n2)C1 has a remaining binding of 100% (binding; 1 µM).
With O=C(NCCCN1CCOCC1)c1ccc(Nc2nccc(-c3cc4ccccc4s3)n2)cc1 the remaining binding was 99% (binding; competition with immobilised ligand; 1 µM).
With COc1ccc2c(O[C@@H]3C[C@H]4C(=O)N[C@]5(C(=O)O)CC5/C=C\CCCCC[C@H](NC(=O)OC5CCCC5)C(=O)N4C3)cc(-c3csc(NC(=O)C(C)C)n3)nc2c1C (stereo partly drawn) the remaining binding was 57% (cell-free assay; competition with immobilised ligand; 1 µM).
COc1cnc(Nc2cccc(S(N)(=O)=O)c2)nc1N1CCN(c2ccccc2)C(=O)C1 has a remaining binding of 79% (binding; competition with immobilised ligand; 1 µM).
C[C@@H]1CN(c2ccc3ncc(-c4ccc5[nH]nc(C6CC6)c5c4)n3n2)C[C@H](C)O1 gave a remaining binding of 85% (binding; competition with immobilised ligand; 0.5 µM).
For CC1CCCN1c1nccc(-c2cnn3ncccc23)n1 (stereo not drawn), the remaining binding was 86% (binding; 1 µM).
